Reference: PMC6737205 (International Journal of Nanomedicine, 2019)

Experiments:
Set-up in all cases: species or system mouse
Details in all cases: S180 mice, oral, RGDV-gemcitabine 8.4 μmol/kg/day, gemcitabine 84 μmol/kg/day, every 3 days for 12 days, n=12
[1] = In vivo serum AST/GOT assay
[2] = In vivo serum ALT/GPT assay
Outline: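 Serum came from male ICR mice bearing subcutaneous S180 tumours (1×10^7 cells, right armpit). Blood was taken 3 hrs after the last oral dose, with saline 10 mL/kg/day as vehicle, and spun at 1000 rpm, 4°C, 10 mins. Serum was incubated with kit matrix at 37°C for 30 mins, then dinitrophenylhydrazine at 37°C for 20 mins, then 0.4 M NaOH. Read at 510 nm; ALT from a standard curve.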

In vivo serum Cr assay = test: In vivo serum Cr assay
Outline: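 Creatinine was measured with an enzymatic kit on serum from S180 tumour-bearing mice, with blood spun at 1000 rpm, 4°C, 10 mins. Serum plus enzyme solution A was incubated at 37°C for 5 mins and read at 546 nm (A1). After a further 30 mins at 37°C, enzyme solution B was added, incubated 5 mins, and read again at 546 nm (A2). Cr was calculated from the two readings.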

In vivo serum BUN assay = test: In vivo serum BUN assay
Outline: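 BUN was measured by a kit immunoassay on serum from S180 tumour-bearing mice, with blood spun at 3000 rpm, 4°C, 10 mins. Serum was incubated with anti-BUN antibody and streptavidin-HRP at 37°C for 60 mins, then washed 5 times. Chromogen was added at 37°C for 15 mins in the dark, then stop solution. Read at 450 nm within 15 mins; BUN from a standard curve.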

Nc1ccn([C@@H]2O[C@H](CO)[C@@H](O)C2(F)F)c(=O)n1 [gemcitabine]
serum AST/GOT compared with NS-treated mice [1]: significantly higher than those of NS-treated mice | serum ALT/GPT compared with NS-treated mice [2]: significantly higher than those of NS-treated mice | serum Cr compared with NS-treated mice (In vivo serum Cr assay): significantly higher than those of NS-treated mice | serum BUN compared with NS-treated mice (In vivo serum BUN assay): significantly higher than those of NS-treated mice
